Results published in PubChem BioAssay AID2520 (Sanford-Burnham Center for Chemical Genomics, 2010).
Hit rate of the full screen: of about 330,000 compounds, about 350 (0.11%) were called active.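 Rule for the calls: active = activation more than six SD over the plate average, tested at 20 µM; inactive = the rest.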 The list comes from a sample in which actives are over-represented; it also holds similar structures and randomly drawn compounds.

target: Apelin receptor (Homo sapiens) (UniProt P35414); test: APJ activation via beta-arrestin recruitment – CHO-K1 cells, PathHunter beta-arrestin, luminescence, primary screen (AID 2520); settings: at 20 µM, hits give high values, 0% DMSO wells, 100% apelin;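 note: 0% = DMSO alone and 100% = apelin-13 at 10 nM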
In short: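 assay system = CHO-K1 APJ beta-arrestin complementation cell line | input = cell density 1000 per well | dosing = compound 20 µM once, DMSO 1% | timing = compound 90 min 25 °C, reagent 1 h | measured by = luminescence from split beta-galactosidase complementation, Galacton Star/Emerald II substrate | read-out basis = APJ agonist activity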

Apelin receptor (Homo sapiens), sequence (P35414 whole entry, looked up): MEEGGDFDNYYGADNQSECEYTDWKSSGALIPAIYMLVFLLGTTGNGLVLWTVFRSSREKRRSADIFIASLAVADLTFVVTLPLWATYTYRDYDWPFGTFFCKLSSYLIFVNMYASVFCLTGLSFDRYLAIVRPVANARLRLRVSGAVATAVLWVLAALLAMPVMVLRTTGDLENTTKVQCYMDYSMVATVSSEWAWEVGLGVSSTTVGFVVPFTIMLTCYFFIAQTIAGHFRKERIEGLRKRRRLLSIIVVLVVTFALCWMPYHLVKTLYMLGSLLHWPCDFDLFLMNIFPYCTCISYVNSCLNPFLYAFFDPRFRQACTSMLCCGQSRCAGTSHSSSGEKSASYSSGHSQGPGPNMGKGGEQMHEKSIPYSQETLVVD

activation, active:
CCCc1ccc(OCc2ccc(C(=O)N/N=C/c3cccc([N+](=O)[O-])c3)o2)c(OC)c1 47.7%, COc1ccc(C(=O)O/N=C(\N)Cc2ccc(Cl)cc2Cl)cc1OC 11.8%, CCC(C)(C)C1CCC(=NNC(=O)c2ccc(Br)o2)CC1 (stereo unspecified) 19.8%, CCOc1cc2[nH]c(=S)n(CCCN3CCCC3=O)c(=O)c2cc1OCC 23.3%

activation, inactive:
O=C(NCCc1ccc(Cl)cc1)C1CCCN1C(=O)NCc1ccccc1 (stereo unspecified) 0.456%, COc1cccc(N(CC(=O)NC2CCCC2)C(=O)Cn2nnc(-c3ccc(C)cc3)n2)c1 0.507%, CCCCNC(=O)c1ccccc1NC(=O)C1=C(C)OCCS1 0.515%, Cc1cc(NC(=O)Nc2ccccc2[N+](=O)[O-])no1 -0.224%, CN(C(=O)c1cccc(NC(=O)Cc2ccc([N+](=O)[O-])cc2)c1)C1CCC1 0.477%, CC(C)(C)n1nnc(CCc2nnn(C(C)(C)C)n2)n1 -4.6%, CSc1nccc(NC(=O)c2ccc(C(C)(C)C)cc2)n1 1.31%, CCOc1cc2[nH]c(=S)n(CCN3CCCCC3C)c(=O)c2cc1OCC (stereo unspecified) 7.97%, Cc1ccc(NS(=O)(=O)c2ccc(-c3ccc(=O)[nH]n3)o2)c(C)c1 2.4%, CCn1c(SCC(=O)NC2CC2)nnc1-c1ccncc1 -8.09%, O=C(C1CC(=O)N(C2CCCC2)C1)N1CCN(c2cccc(C(F)(F)F)c2)CC1 (stereo unspecified) 5.77%, O=C(c1cnn2ccccc12)N1CCc2ccccc21 -0.0654%, CN(CC(=O)NCCc1ccc(S(N)(=O)=O)cc1)CC(=O)Nc1ccc(Cl)cc1 -2.04%, CC1(C(=O)NNC(=S)NCC2CCCO2)CC1(Cl)Cl (stereo unspecified) -1.22%, CCC(=O)Nc1c(C)n[nH]c1C -0.823%, COc1ccc(N2CCN(C(=O)c3ccccc3NC(=O)C3=C(C)OCCS3)CC2)cc1 -4.76%, COc1ccccc1CNC(=O)CN1CCC(n2cnc3cc(F)ccc32)CC1 -0.106%, COc1ccc(S(=O)(=O)N(CC(=O)NCc2ccco2)c2ccc(F)cc2)cc1 -0.367%, CCOC(=O)C1C(c2ccc(OC)c(OC)c2)c2c([nH][nH]c2=O)CC1(C)O (stereo unspecified) 0.0386%, CCCCCCCCCCCCC(NC(C)=O)(C(=O)OCC)C(=O)OCC -3.1%, COC(=O)c1ccc(NC(=O)CSc2nnc(C3CC3)n2C)cc1 -3.11%, Cc1cc(C)nc(NC2=NCC(=O)N2c2ccc(Cl)cc2)n1 -2.04%, CN1CCN(CCCCOc2ccccc2-c2ccccc2)CC1 3.27%, CC1CCN(C(=O)c2ccc(S(=O)(=O)Cc3cc(F)ccc3F)c([N+](=O)[O-])c2)CC1 1.51%, CCN1C(=O)c2cccc3c(S(=O)(=O)Nc4ccccc4O)ccc1c23 2.45%, Cc1ccnc(NS(=O)(=O)c2ccc(NC(=O)c3ccc(S(=O)(=O)N(C)C)cc3)cc2)n1 -2.66%, Fc1ccc(CNCc2ccc(Br)cc2)cc1 -1.03%, O=C(CCS(=O)(=O)c1ccc2c(c1)NC(=O)CS2)NCc1ccccc1Cl 0.174%, CN1CCN(CC#CCC2(O)c3ccccc3-c3ccccc32)CC1 -0.677%, CC(=O)c1ccc(OCC(O)CN2CCN(S(=O)(=O)c3cccc(Br)c3)CC2)cc1 (stereo unspecified) -1.5%, COc1cc(C(=O)Nc2cc(C(F)(F)F)ccc2N2CCOCC2)ccc1O -3.45%, O=C(c1ccc(-c2ccccc2)cc1)C1CCCN(C(=O)c2cncs2)C1 (stereo unspecified) 1.31%, Cc1cc(C(=O)NCCc2ccc(Cl)cc2)c(C)o1 7.66%, Cc1n[nH]c(=O)n1-c1ccc(Oc2ccccc2)cc1 -4.14%, COC(=O)c1ccc(C)c(NC(=O)C2CC(=O)N(C3CCCC(C)C3C)C2)c1 (stereo unspecified) -2.02%, O=C(Nc1nnc(C2CC2)s1)C1=NN(C2CCS(=O)(=O)C2)C(=O)CC1 (stereo unspecified) -2.11%, Cc1ccc(C)c(NC(=O)NNC(=O)c2ccc3ccccc3c2O)c1 10%, Cc1nn(Cc2ccccc2)c(C)c1C(=O)NCCCN1CCCC1=O -4.22%, CCc1nn(-c2cc(Oc3cccc4ccccc34)nc(-c3ccccc3)n2)c(N)c1C#N -3.92%, O=C(N[C@@H](Cc1c[nH]c2ccccc12)C(=O)O)OCC1c2ccccc2-c2ccccc21 7.88%, Cc1ccc(S(=O)(=O)N(C)C)cc1NC(=O)/C=C/c1cccs1 2.48%, Cc1c(CCC(=O)O)c(=O)oc2cc3occ(-c4ccccc4)c3cc12 -2.13%
